Data as given in ChEMBL document CHEMBL3994613, “Diaryltriazenes as antibacterial agents against methicillin resistant Staphylococcus aureus (MRSA) and Mycobacterium smegmatis” (Eur J Med Chem, 2017).
In brackets after ≈: the same amount, converted by molar mass.

Key:
[1] = tested on: Mycolicibacterium smegmatis; test: Antimycobacterial activity against Mycobacterium smegmatis MC2 155 after 94 to 98 hrs by microdilution method; assay type: functional; settings: str. MC2 155
In short: (§1)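 Microdilution in TSB broth. Inoculum from colonies grown 96 h on TSA, final 1×10^5 CFU/mL, aerobic 94–98 h at 37 °C, growth read on a plate reader, at least duplicate.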

[2] = tested on: Mycolicibacterium smegmatis; test: Bactericidal activity against Mycobacterium smegmatis MC2 155 after 96 hrs by microdilution method; assay type: functional; settings: str. MC2 155, 96 h; in short: as §1
[3] = tested on: Staphylococcus aureus; test: Antibacterial activity against methicillin-resistant Staphylococcus aureus USA300 after 18 to 20 hrs by microdilution method; assay type: functional
In short: (§2)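 EUCAST broth microdilution in LB broth. Inoculum prepared by direct colony suspension from 20–24 h LB agar (E. coli DH10β) or 5% sheep blood BHI agar (MRSA USA300) growth. Final inoculum 2×10^4 CFU/mL, 18–20 h aerobic at 37 °C, growth read on a plate reader, at least duplicate.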

[4] = tested on: Staphylococcus aureus; test: Bactericidal activity against methicillin-resistant Staphylococcus aureus USA300 after 18 to 20 hrs by microdilution method; assay type: functional; in short: as §2
[5] = tested on: Escherichia coli; test: Antibacterial activity against Escherichia coli DH10beta harboring pHuLUC3 after 18 to 20 hrs by microdilution method; assay type: functional; in short: as §2
[6] = tested on: Escherichia coli; test: Bactericidal activity against Escherichia coli DH10beta harboring pHuLUC3 after 18 to 20 hrs by microdilution method; assay type: functional; in short: as §2
[7] = tested on: Saccharomyces cerevisiae; test: Antibacterial activity against Saccharomyces cerevisiae after 18 to 20 hrs by microdilution method
In short: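 Microdilution in YEP broth against wild-type yeast grown on YEP agar. Final inoculum 1×10^5 CFU/mL. Read after 18–20 h aerobic incubation at 30 °C on plate reader, at least one duplicate.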

Row | Compound | MIC [1] | MBC [2] | MIC [3] | MBC [4] | MIC [5] | MBC [6] | MIC [7]
1 | COC(=O)N(/N=N/c1ccc([N+](=O)[O-])cc1Cl)c1ccc([N+](=O)[O-])cc1Cl | 128 µg/mL (≈ 309 µM) | > 128 µg/mL | 32 µg/mL (≈ 77.3 µM) | 32 µg/mL (≈ 77.3 µM) | 64 µg/mL (≈ 155 µM) | 128 µg/mL (≈ 309 µM) | > 128 µg/mL
2 | O=C(c1ccccc1C(F)(F)F)N(/N=N/c1ccc([N+](=O)[O-])cc1C(F)(F)F)c1ccc([N+](=O)[O-])cc1C(F)(F)F | > 128 µg/mL |  | > 128 µg/mL |  | 128 µg/mL (≈ 215 µM) | 128 µg/mL (≈ 215 µM) | > 128 µg/mL
3 | Clc1ccc(Cl)c(/N=N/Nc2cc(Cl)ccc2Cl)c1 | > 128 µg/mL |  | > 128 µg/mL |  | > 128 µg/mL |  | > 128 µg/mL
4 | CC(=O)N(/N=N/c1ccc([N+](=O)[O-])cc1)c1ccc([N+](=O)[O-])cc1 | > 128 µg/mL |  | > 128 µg/mL |  | 64 µg/mL (≈ 194 µM) | 128 µg/mL (≈ 389 µM) | > 128 µg/mL
5 | CC(=O)N(/N=N/c1ccc([N+](=O)[O-])cc1Cl)c1ccc([N+](=O)[O-])cc1Cl | 16 µg/mL (≈ 40.2 µM) | > 128 µg/mL | 4 µg/mL (≈ 10 µM) | 4 µg/mL (≈ 10 µM) | 64 µg/mL (≈ 161 µM) | > 128 µg/mL | > 128 µg/mL
6 | O=C(c1ccccc1)N(/N=N/c1ccc([N+](=O)[O-])cc1Cl)c1ccc([N+](=O)[O-])cc1Cl | 128 µg/mL (≈ 278 µM) | > 128 µg/mL | 32 µg/mL (≈ 69.5 µM) | 32 µg/mL (≈ 69.5 µM) | 32 µg/mL (≈ 69.5 µM) | 32 µg/mL (≈ 69.5 µM) | > 128 µg/mL
7 | O=C(c1ccccc1F)N(/N=N/c1ccc([N+](=O)[O-])cc1Br)c1ccc([N+](=O)[O-])cc1Br | > 128 µg/mL |  | > 128 µg/mL |  | 128 µg/mL (≈ 226 µM) | 128 µg/mL (≈ 226 µM) | > 128 µg/mL
8 | O=C(c1ccccc1C(F)(F)F)N(/N=N/c1ccc([N+](=O)[O-])cc1Br)c1ccc([N+](=O)[O-])cc1Br | > 128 µg/mL |  | > 128 µg/mL |  | 64 µg/mL (≈ 104 µM) | 64 µg/mL (≈ 104 µM) | > 128 µg/mL
9 | O=C(c1cccc(C(F)(F)F)c1)N(/N=N/c1ccc([N+](=O)[O-])cc1Br)c1ccc([N+](=O)[O-])cc1Br | 128 µg/mL (≈ 207 µM) | > 128 µg/mL | 8 µg/mL (≈ 13 µM) | 8 µg/mL (≈ 13 µM) | 32 µg/mL (≈ 51.9 µM) | 64 µg/mL (≈ 104 µM) | > 128 µg/mL
10 | O=C(c1ccc(F)cc1)N(/N=N/c1ccc([N+](=O)[O-])cc1Br)c1ccc([N+](=O)[O-])cc1Br | > 128 µg/mL |  | > 128 µg/mL |  | 64 µg/mL (≈ 113 µM) | 64 µg/mL (≈ 113 µM) | > 128 µg/mL
11 | CC(=O)OCC(=O)N(/N=N/c1ccc([N+](=O)[O-])cc1Br)c1ccc([N+](=O)[O-])cc1Br | > 128 µg/mL |  | 8 µg/mL (≈ 14.7 µM) | 16 µg/mL (≈ 29.4 µM) | 64 µg/mL (≈ 117 µM) | 64 µg/mL (≈ 117 µM) | > 128 µg/mL
12 | O=C(c1ccccc1F)N(/N=N/c1ccc([N+](=O)[O-])cc1Cl)c1ccc([N+](=O)[O-])cc1Cl | > 128 µg/mL |  | > 128 µg/mL |  | 64 µg/mL (≈ 134 µM) | 128 µg/mL (≈ 268 µM) | > 128 µg/mL
13 | O=C(c1ccccc1C(F)(F)F)N(/N=N/c1ccc([N+](=O)[O-])cc1Cl)c1ccc([N+](=O)[O-])cc1Cl | > 128 µg/mL |  | > 128 µg/mL |  | 64 µg/mL (≈ 121 µM) | 128 µg/mL (≈ 242 µM) | > 128 µg/mL
14 | O=C(c1cccc(C(F)(F)F)c1)N(/N=N/c1ccc([N+](=O)[O-])cc1Cl)c1ccc([N+](=O)[O-])cc1Cl | 32 µg/mL (≈ 60.6 µM) | > 128 µg/mL | 8 µg/mL (≈ 15.1 µM) | 8 µg/mL (≈ 15.1 µM) | 32 µg/mL (≈ 60.6 µM) | 64 µg/mL (≈ 121 µM) | > 128 µg/mL
15 | O=C(c1ccc(C(F)(F)F)cc1)N(/N=N/c1ccc([N+](=O)[O-])cc1Cl)c1ccc([N+](=O)[O-])cc1Cl | 16 µg/mL (≈ 30.3 µM) | > 128 µg/mL | 8 µg/mL (≈ 15.1 µM) | 8 µg/mL (≈ 15.1 µM) | 64 µg/mL (≈ 121 µM) | 128 µg/mL (≈ 242 µM) | > 128 µg/mL
16 | O=C(c1cccc(F)c1)N(/N=N/c1ccc([N+](=O)[O-])cc1Cl)c1ccc([N+](=O)[O-])cc1Cl | > 128 µg/mL |  | 16 µg/mL (≈ 33.5 µM) | 16 µg/mL (≈ 33.5 µM) | 64 µg/mL (≈ 134 µM) | 64 µg/mL (≈ 134 µM) | > 128 µg/mL
17 | Fc1ccc(/N=N/Nc2ccc(F)cc2C(F)(F)F)c(C(F)(F)F)c1 | > 128 µg/mL |  | > 128 µg/mL |  | > 128 µg/mL |  | > 128 µg/mL
18 | O=C(c1cccnc1)N(/N=N/c1ccc([N+](=O)[O-])cc1Cl)c1ccc([N+](=O)[O-])cc1Cl | 64 µg/mL (≈ 139 µM) | 128 µg/mL (≈ 278 µM) | 32 µg/mL (≈ 69.4 µM) | 32 µg/mL (≈ 69.4 µM) | 32 µg/mL (≈ 69.4 µM) | 32 µg/mL (≈ 69.4 µM) | > 128 µg/mL
19 | O=C(c1ccncc1)N(/N=N/c1ccc([N+](=O)[O-])cc1)c1ccc([N+](=O)[O-])cc1 | > 128 µg/mL |  | 128 µg/mL (≈ 326 µM) | 128 µg/mL (≈ 326 µM) | 16 µg/mL (≈ 40.8 µM) | 32 µg/mL (≈ 81.6 µM) | > 128 µg/mL
20 | O=C(CCl)N(/N=N/c1ccc([N+](=O)[O-])cc1Br)c1ccc([N+](=O)[O-])cc1Br | > 128 µg/mL |  | > 128 µg/mL |  | 64 µg/mL (≈ 123 µM) | 128 µg/mL (≈ 245 µM) | > 128 µg/mL
21 | O=C(c1cccnc1)N(/N=N/c1ccc([N+](=O)[O-])cc1Br)c1ccc([N+](=O)[O-])cc1Br | 64 µg/mL (≈ 116 µM) | 128 µg/mL (≈ 233 µM) | 32 µg/mL (≈ 58.2 µM) | 32 µg/mL (≈ 58.2 µM) | 16 µg/mL (≈ 29.1 µM) | 32 µg/mL (≈ 58.2 µM) | > 128 µg/mL
22 | O=C(CCl)N(/N=N/c1ccc(C(F)(F)F)cc1C(F)(F)F)c1ccc(C(F)(F)F)cc1C(F)(F)F |  |  | > 128 µg/mL | > 128 µg/mL |  |  | > 128 µg/mL
23 | O=C(c1cccnc1)N(/N=N/c1ccc([N+](=O)[O-])cc1F)c1ccc([N+](=O)[O-])cc1F | > 128 µg/mL |  | 64 µg/mL (≈ 149 µM) | 64 µg/mL (≈ 149 µM) | 128 µg/mL (≈ 299 µM) | > 128 µg/mL | > 128 µg/mL
24 | FC(F)(F)c1ccc(/N=N/Nc2ccc(C(F)(F)F)cc2C(F)(F)F)c(C(F)(F)F)c1 |  |  | > 128 µg/mL |  |  |  | > 128 µg/mL
25 | O=C(CCl)N(/N=N/c1ccc(Cl)cc1C(F)(F)F)c1ccc(Cl)cc1C(F)(F)F |  |  | > 128 µg/mL | > 128 µg/mL |  |  | > 128 µg/mL
26 | O=C(c1cccnc1)N(/N=N/c1ccc([N+](=O)[O-])c(C(F)(F)F)c1)c1ccc([N+](=O)[O-])c(C(F)(F)F)c1 | 64 µg/mL (≈ 121 µM) | > 128 µg/mL | 4 µg/mL (≈ 7.57 µM) | 4 µg/mL (≈ 7.57 µM) | 32 µg/mL (≈ 60.6 µM) | 64 µg/mL (≈ 121 µM) | > 128 µg/mL
27 | Ic1ccccc1/N=N/Nc1ccccc1I | > 128 µg/mL |  | > 128 µg/mL |  | > 128 µg/mL |  | > 128 µg/mL
28 | O=C(c1cccnc1)N(/N=N/c1ccc([N+](=O)[O-])cc1)c1ccc([N+](=O)[O-])cc1 | > 128 µg/mL |  | 64 µg/mL (≈ 163 µM) | 128 µg/mL (≈ 326 µM) | 8 µg/mL (≈ 20.4 µM) | 16 µg/mL (≈ 40.8 µM) | > 128 µg/mL
29 | O=C(c1ccncc1)N(/N=N/c1ccc([N+](=O)[O-])cc1F)c1ccc([N+](=O)[O-])cc1F | > 128 µg/mL |  | 32 µg/mL (≈ 74.7 µM) | 32 µg/mL (≈ 74.7 µM) | > 128 µg/mL |  | > 128 µg/mL
